Bioassay records: PubChem BioAssay, several laboratories
Only some compounds are listed: those with a hit (about 4.9% of all), similar ones and a draw of the others.
STAT3 activator: increases IL-6 driven STAT3 reporter signal | activation (% of control), % at 5.6 µM | U3A cells, IL-6 STAT3-luciferase reporter, luminescence; 100% = signal with IL-6 EC80 alone | 190,000 compounds, 0.91% hits;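 active = activation above the screen-wide mean of compound activation plus 3 SD, cut at about 130% in these data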;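 note: 0% = background luminescence of wells with medium and substrate only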
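Assay system – human STAT1-deficient U3A cells with stable STAT3-luciferase reporter · Also added – IL-6 (33 ng/mL) · Schedule – compound 1 h, then IL-6 6 h at 37 °C · Technique – reporter luminescence signal · Evaluation – % activation versus median of IL-6-stimulated wells · Benchmarks – IL-6-only wells as 100% reference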
APP 5'UTR act: APP 5'UTR luciferase reporter activation | SH-SY5Y APP 5'UTR luciferase reporter, luminescence; zero percent = DMSO vehicle wells | activation, % at 2 µM | 190,000 compounds, 1% hits | AID 1276;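 active = activation above a set limit, based on mean plus 3 SD of controls, cut at about 140% in these data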
STAT1 act: activators of IFN-gamma induced STAT1 signaling | NIH 3T3 STAT1-luciferase reporter, luminescence; 100% = IFN-gamma alone, no compound | activation (% of control), % at 5.5 µM | 200,000 compounds, 2.6% hits | AID 932;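 active = activation above the screen-wide mean activation plus 3 SD, cut at about 130% in these data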;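 note: raw ratio to IFN-gamma control signal so 100% means no change and 0% no light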
STAT1 inh: STAT1 signaling inhibition; NIH 3T3 STAT1-luciferase reporter, IFN-gamma, luminescence; inhibition, % at 5.5 µM; 200,000 compounds, 0.35% hits; AID 920;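 active = inhibition above a set limit, the mean inhibition across all tested compounds plus 3 SD, cut at about 34% in these data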;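 note: 0% = IFN-gamma with DMSO and 100% = IFN-gamma with 300 µM nifuroxazide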
STAT3 inh: reduces IL-6 driven STAT3 reporter signal; inhibition, % at 5.5 µM; U3A cells, IL-6 STAT3-luciferase reporter, luminescence; host cell line lacks STAT1; AID 862; 190,000 compounds, 0.89% hits;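 active = inhibition above the mean inhibition across all screened compounds plus 3 SD, cut at about 44% in these data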;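 note: 0% = DMSO only wells and 100% = 100 µM nifuroxazide control wells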
NF-kB neuron act: NF-kB expression increase, human neuronal cells; fold change at 12.5 µM; 190,000 compounds, 1.6% hits; AID 1239; NF-kB reporter expression; hits give high values; in the data active = fold change above about 3.3
* marks the source's active call; other numbers are inactive results; nt = no result given.

SMILES	STAT3 activator	APP 5'UTR act	STAT1 act	STAT1 inh	STAT3 inh	NF-kB neuron act
COc1ccc(-c2csc(Nc3ccc(C)cn3)n2)cc1OC	89	31	122	-24	17	1.2
Cn1c(=O)c2c(ncn2CC(=O)N/N=C/c2ccc(Br)s2)n(C)c1=O	102	-19	104	-4	0	1.1
COc1ccccc1CNCc1cccc(Oc2ccccc2)c1	102	16	98	2	8	1.1
Cn1c(SCC(=O)Nc2ccccc2)nc2c([nH]c3ccccc32)c1=O	105	15	90	11	4	1.1
Cc1ccc(CNc2ccc(N3CCOCC3)cc2)s1	103	84	145*	-49	0	3.2
Cc1ccc2cc(C#N)c(SCc3nnc(-c4ccccc4[N+](=O)[O-])o3)nc2c1	81	28	96	4	24	4.7*
O=C(COC(=O)/C=C/c1ccccc1[N+](=O)[O-])NCC1CCCO1 (configuration not stated)	102	8	91	8	1	0.93
O=C(COC(=O)C1CC1)Nc1ccc(N=Nc2ccccc2)cc1	94	101	136*	-38	6	1.2
CCOc1ccc(C(=O)N2CCCC2)cc1	104	1	100	0	-4	1.3
c1cc(-c2nnc(-c3ccncc3)o2)ccn1	96	17	103	-3	8	1.2
CC(C)C/C=C1\CCc2c([nH]c3ccccc23)C1=O	94	48	143*	-50	11	2.5
CN(c1ccccc1C(=O)Nc1ccc2c(c1)OCO2)S(C)(=O)=O	111	-1	101	-1	-9	1.1
CNC(=O)c1ccc(NC(=O)/C=C/c2cccc(F)c2)cc1	91	47	127	-28	18	2
Nc1c(C(=O)Nc2nc3ccccc3s2)sc2nc(-c3cccs3)ccc12	91	110	140*	-51	18	2.1
Cc1ccc(C(=O)O/N=C(\N)c2cccc([N+](=O)[O-])c2)cc1	108	158*	147*	-53	1	3.8*
O=S1(=O)N=C(Nc2ccc(N3CCOCC3)c(Cl)c2)c2ccccc21	120	27	146*	-49	-12	1.5
O=C(Nc1ccccc1)Nc1ccc(Br)cc1F	89	81	130*	-33	12	1.8
Cn1c(Cl)cnc1C1CC(=O)c2cc(Cl)ccc2O1 (configuration not stated)	103	-27	103	-3	4	4.7*
Cc1c(CNCC(C)c2ccccc2)c(C(=O)O)c(C)n1Cc1ccccc1 (configuration not stated)	104	-10	99	0	0	1
N#Cc1c(NC(=S)NC(=O)c2ccccc2)sc2c1CCCC2	97	38	111	-13	1	1.2
COC(=O)c1sc(NC(=O)c2oc3ccccc3c2C)nc1C	128	27	144*	-48	-30	2.5
O=C(/C=C\c1cccs1)c1c(O)ccc2ccc(=O)oc12	109	23	96	5	-13	1.5
CC(C)c1nnc(NC(=O)c2c(O)c3cccc4c3n(c2=O)CCC4)s1	95	19	99	1	12	0.68
S=C(c1ccc(-c2ccccc2Cl)o1)N1CCOCC1	113	36	119	-20	-8	2.5
O=S(=O)(Nc1cc(Sc2cccc3cccnc23)c(O)c2ccccc12)c1ccc(F)cc1	184*	-78	141*	-45	-96	0.27
SMILES	STAT3 activator	APP 5'UTR act	STAT1 act	STAT1 inh	STAT3 inh	NF-kB neuron act
c1ccc(-n2ncc3c(NCCN4CCOCC4)ncnc32)cc1	106	30	133*	-36	-3	1.8
O=C(Nc1ccccc1)n1cc(-c2ccccn2)c(N2CCOCC2)n1	133*	8	99	0	-36	1.9
Cc1occc1C(=O)N/N=C/c1ccc(Br)s1	96	66	139*	-46	10	2.6
Cc1ccc(C(=O)Nc2cc3ccccc3oc2=O)cc1	10	-66	12	94*	106*	1.1
O=C(NCc1ccc(F)cc1)c1cc(-c2ccco2)on1	101	19	105	-10	1	1.4
C=CCOC(=O)c1[nH]c2c(c1C)C(=O)CC(c1ccco1)C2 (configuration not stated)	130	-97	97	5	-36	4.7*
COCCN1C(=O)CS/C1=C(/C#N)C(=O)NCc1ccco1	106	-10	101	-1	-5	0.95
